Calls of active or inactive are those of the source.
What was measured:
[1] = target: T1, Toll-like receptor 7 (Homo sapiens) (UniProt Q9NYK1); assay: Agonist activity at TLR7 in human whole blood assessed as induction of IFN-alpha/beta by measuring increase in secreted alkaline phosphatase level pretreated for 24 hrs followed by HEK-IFN-alpha/beta reporter cell addition after 24 hrs by spectrophotometric method
T1 sequence (whole entry): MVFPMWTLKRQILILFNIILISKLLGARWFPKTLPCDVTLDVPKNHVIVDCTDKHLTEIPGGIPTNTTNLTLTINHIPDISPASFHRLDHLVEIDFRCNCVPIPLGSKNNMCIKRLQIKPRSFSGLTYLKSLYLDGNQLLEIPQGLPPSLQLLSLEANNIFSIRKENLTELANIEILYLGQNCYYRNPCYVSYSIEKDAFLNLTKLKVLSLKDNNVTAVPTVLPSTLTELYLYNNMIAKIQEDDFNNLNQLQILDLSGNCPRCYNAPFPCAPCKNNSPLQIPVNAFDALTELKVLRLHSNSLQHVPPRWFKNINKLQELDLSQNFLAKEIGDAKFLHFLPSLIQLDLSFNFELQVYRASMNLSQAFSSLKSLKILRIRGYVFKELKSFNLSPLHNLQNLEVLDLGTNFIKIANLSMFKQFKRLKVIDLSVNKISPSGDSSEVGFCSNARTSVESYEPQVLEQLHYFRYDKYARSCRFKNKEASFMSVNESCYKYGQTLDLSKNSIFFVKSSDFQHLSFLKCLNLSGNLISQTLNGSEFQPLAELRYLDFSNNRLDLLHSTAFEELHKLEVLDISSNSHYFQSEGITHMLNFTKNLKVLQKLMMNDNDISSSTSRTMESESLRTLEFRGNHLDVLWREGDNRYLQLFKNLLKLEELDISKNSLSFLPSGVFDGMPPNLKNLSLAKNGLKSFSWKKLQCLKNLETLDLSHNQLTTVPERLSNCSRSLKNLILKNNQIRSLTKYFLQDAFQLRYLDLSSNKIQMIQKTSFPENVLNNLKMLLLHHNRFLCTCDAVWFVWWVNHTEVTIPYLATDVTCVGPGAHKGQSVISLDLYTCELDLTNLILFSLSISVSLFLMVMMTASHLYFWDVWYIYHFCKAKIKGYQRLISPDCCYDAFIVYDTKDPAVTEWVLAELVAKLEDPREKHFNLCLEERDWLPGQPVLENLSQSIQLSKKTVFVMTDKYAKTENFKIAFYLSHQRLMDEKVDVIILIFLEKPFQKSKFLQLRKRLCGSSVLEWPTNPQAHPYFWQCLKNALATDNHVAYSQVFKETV
Summary of the method: (§1)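 Heparinized human whole blood, diluted 1:2 in RPMI with 10% FBS, was incubated with serial compound dilutions at 37°C for 24 h. Supernatant was moved by liquid handler onto HEK-IFNα/β, HEK-IFNγ or HEK-TNFα/IL-1β reporter cells (1x10⁶ cells/mL, DMEM with 10% FBS) for 24 h at 37°C. Plates were washed and given detection medium for 16 h, then sAP read at 620 nm. Calibration used serum spiked with IFN-α, IFN-γ or TNF-α.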

[2] = target: T1, Toll-like receptor 7 (Homo sapiens); assay: Agonist activity at TLR7 in human plasmacytoid dendritic cells assessed as upregulation of CD80 expression after 16 hrs by efluor 780 dye based flow cytometry
Summary of the method: (§2)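 Human PBMCs were incubated with serial compound dilutions at 37 °C for 16 h, with DMSO controls. Cells were stained with eFluor780 viability dye, then lineage and DC antibodies plus CD80 PE, and fixed. 250,000 gated events were acquired. pDCs were gated as Live Lin⁻ CD123⁺ CD303⁺ CD304⁺ HLA-DR⁺. cDCs were gated as Lin⁻ CD1c⁺ CD141⁻ CD11c⁺ HLA-DR⁺ or Lin⁻ CD141⁺ CD1c⁻ HLA-DR⁺. Median fluorescence intensity was quantified.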

[3] = target: T2, Toll-like receptor 8 (Homo sapiens) (UniProt Q9NR97); assay: Agonist activity at TLR8 in human whole blood assessed as induction of TNF-alpha/IL-1beta by measuring increase in secreted alkaline phosphatase level pretreated for 24 hrs followed by HEK-TNF-alpha/IL-1beta reporter cell addition after 24 hrs by spectrophotometric method; summary of the method: as §1
T2 sequence (whole entry): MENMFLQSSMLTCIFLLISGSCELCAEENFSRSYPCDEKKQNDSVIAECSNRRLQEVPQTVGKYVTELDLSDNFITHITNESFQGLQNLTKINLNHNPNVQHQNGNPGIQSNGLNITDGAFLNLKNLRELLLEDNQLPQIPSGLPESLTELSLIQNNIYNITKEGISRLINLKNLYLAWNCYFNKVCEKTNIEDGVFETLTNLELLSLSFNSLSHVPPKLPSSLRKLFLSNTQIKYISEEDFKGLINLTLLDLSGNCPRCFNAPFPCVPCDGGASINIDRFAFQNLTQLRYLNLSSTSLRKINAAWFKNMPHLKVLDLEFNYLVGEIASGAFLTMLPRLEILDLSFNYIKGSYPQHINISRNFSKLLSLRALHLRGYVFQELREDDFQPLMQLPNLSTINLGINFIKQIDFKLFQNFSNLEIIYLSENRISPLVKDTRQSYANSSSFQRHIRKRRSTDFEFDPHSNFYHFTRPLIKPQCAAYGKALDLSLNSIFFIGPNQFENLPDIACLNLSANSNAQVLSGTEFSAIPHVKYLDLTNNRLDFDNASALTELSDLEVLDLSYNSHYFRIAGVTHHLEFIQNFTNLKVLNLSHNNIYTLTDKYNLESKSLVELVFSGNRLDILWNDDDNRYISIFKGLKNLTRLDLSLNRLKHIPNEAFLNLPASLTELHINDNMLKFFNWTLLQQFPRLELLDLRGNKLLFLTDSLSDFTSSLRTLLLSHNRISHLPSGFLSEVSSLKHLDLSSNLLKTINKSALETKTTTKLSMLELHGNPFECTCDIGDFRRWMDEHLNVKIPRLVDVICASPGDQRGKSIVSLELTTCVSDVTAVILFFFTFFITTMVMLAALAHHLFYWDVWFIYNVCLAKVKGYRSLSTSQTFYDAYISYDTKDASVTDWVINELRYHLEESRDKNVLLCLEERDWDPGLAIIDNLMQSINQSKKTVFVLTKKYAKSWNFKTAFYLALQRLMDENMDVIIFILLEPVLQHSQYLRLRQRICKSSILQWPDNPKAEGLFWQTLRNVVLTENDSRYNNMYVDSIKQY

[4] = target: T2, Toll-like receptor 8 (Homo sapiens); assay: Agonist activity at TLR8 in human CD141 positive conventional dendritic cells assessed as upregulation of CD80 expression after 16 hrs by efluor 780 dye based flow cytometry; summary of the method: as §2
[5] = target: T2, Toll-like receptor 8 (Homo sapiens); assay: Agonist activity at TLR8 in human […] conventional dendritic cells assessed as upregulation of CD80 expression after 16 hrs by efluor 780 dye based flow cytometry; summary of the method: as §2
[6] = target: T2, Toll-like receptor 8 (Homo sapiens); assay: Agonist activity at TLR8 in human whole blood assessed as induction of IFN-gamma by measuring increase in secreted alkaline phosphatase level pretreated for 24 hrs followed by HEK-IFN-gamma reporter cell addition after 24 hrs by spectrophotometric method; summary of the method: as §1

Measured: Activity

CCCCNc1nc(N)nc(C)c1CCCN1CCOCC1
active: all assays above

Reference: ChEMBL document CHEMBL4007404, “Identification of High-Potency Human TLR8 and Dual TLR7/TLR8 Agonists in Pyrimidine-2,4-diamines” (J Med Chem, 2017)
